Measurements as given in ChEMBL document CHEMBL5030529, “Rationally Modified Antimicrobial Peptides from the N-Terminal Domain of Human RNase 3 Show Exceptional Serum Stability” (J Med Chem, 2021).
≈ marks a conversion by molar mass, not a printed value. Calls of active or inactive are those of the source. The rule behind the calls is not given here.

Experiments:
Cell membrane [1] = assay: Induction of membrane depolarization in Escherichia coli at 0.4 uM incubated 20 to 30 mins under dark by Eclipse fluorescence spectrometry; format: subcellular; settings: time 20-30 min
Outline: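 Exponential-phase E. coli (OD 0.2–0.4) was washed in 5 mM HEPES, 20 mM glucose, 100 mM KCl, pH 7.2, and resuspended to OD 0.05. DiSC3(5) was added at 0.4 μM final and equilibrated in the dark for 20–30 min to a stable baseline. Peptide was then added and dye release was followed by fluorescence at ex 625 nm / em 666 nm.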

Cell membrane [2] = assay: Induction of membrane damage in Escherichia coli assessed as loss of membrane integrity by measuring blebs at 10 uM incubated for 2 hrs by Electron scanning microscopy; format: subcellular
Outline: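 E. coli was grown in LB at 37 °C to OD600 0.4 and exposed to 10 μM peptide for 2 h at room temperature. Cells were collected on 0.1 μm filters, fixed in 2.5% glutaraldehyde in cacodylate buffer pH 7.4 and post-fixed in 1% OsO4. Samples were dehydrated in ethanol, coated with gold–palladium and imaged at 15 kV.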

Pseudomonas sp. = assay: Antimicrobial activity against Pseudomonas sp assessed as bacterial growth inhibition incubated in presence of serum for 24 hrs; format: functional
Outline: (§1)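 Broth microdilution in polypropylene plates in Mueller-Hinton medium, inoculum 5 × 10^5 CFU/mL, 37 °C for 24 h. […] MIC is the lowest peptide concentration with no growth. Values are the mean of three independent studies.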

[3] = Stability in human serum assessed as half life by LC-MS analysis; format: ADME, cell-free
Outline: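 1 mM peptide stocks in water were mixed 1:1 (v/v) with human serum. Aliquots were taken at set times and digestion was stopped by acetonitrile precipitation. Serum proteins were removed by centrifugation, and intact peptide and fragments in the supernatant were analysed by LC–MS. Half-life values are the mean of three independent studies.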

Acinetobacter baumannii [4] = assay: Antimicrobial activity against Acinetobacter baumannii assessed as bacterial growth inhibition incubated for 24 hrs
Escherichia coli [5] = assay: Antimicrobial activity against clinical isolate Escherichia coli 116878 assessed as bacterial growth inhibition incubated in presence of serum for 24 hrs; format: functional; outline: as §1
Acinetobacter baumannii [6] = assay: Antimicrobial activity against clinical isolate Acinetobacter baumannii 3879 assessed as bacterial growth inhibition incubated in presence of serum for 24 hrs; format: functional; outline: as §1
Acinetobacter baumannii [7] = assay: Antimicrobial activity against clinical isolate Acinetobacter baumannii 3862 assessed as bacterial growth inhibition incubated in presence of serum for 24 hrs; format: functional; outline: as §1
Salmonella enterica = assay: Antimicrobial activity against Salmonella enterica assessed as bacterial growth inhibition incubated in presence of serum for 24 hrs; format: functional; outline: as §1
[8] = Hemolytic activity in horse RBC assessed as hemolysis at 250 uM relative to control; format: ADME, tissue-based, Equus caballus; settings: erythrocyte
Outline: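 Horse erythrocytes were diluted 10-fold in PBS and washed by three spins at 800g. They were incubated with peptides for 4 h at 37 °C, and supernatant absorbance was read at 540 nm. Percent hemolysis is relative to total lysis with 1% Triton X-100. Values are the mean of three independent studies.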

Acinetobacter baumannii [9] = assay: Antimicrobial activity against clinical isolate Acinetobacter baumannii 3878 assessed as bacterial growth inhibition incubated in presence of serum for 24 hrs; format: functional; outline: as §1
Pseudomonas aeruginosa [10] = assay: Antimicrobial activity against clinical isolate Pseudomonas aeruginosa 827651 assessed as bacterial growth inhibition incubated in presence of serum for 24 hrs; format: functional; outline: as §1
Acinetobacter baumannii [11] = assay: Antimicrobial activity against clinical isolate Acinetobacter baumannii 3880 assessed as bacterial growth inhibition incubated in presence of serum for 24 hrs; format: functional; outline: as §1
Escherichia coli [12] = assay: Antimicrobial activity against clinical isolate Escherichia coli cf073 assessed as bacterial growth inhibition incubated in presence of serum for 24 hrs; format: functional; outline: as §1
Salmonella typhimurium [13] = assay: Antimicrobial activity against clinical isolate Salmonella typhimurium 365 assessed as bacterial growth inhibition incubated in presence of serum for 24 hrs; format: functional, Salmonella enterica subsp. enterica serovar Typhimurium; settings: Salmonella enterica; outline: as §1
Salmonella typhimurium [14] = assay: Antimicrobial activity against clinical isolate Salmonella typhimurium 324 assessed as bacterial growth inhibition incubated in presence of serum for 24 hrs; format: functional, Salmonella enterica subsp. enterica serovar Typhimurium; settings: Salmonella enterica; outline: as §1
MRC5 = assay: Cytotoxicity against human MRC5 cells assessed as cell growth inhibition measured after 4 hrs by MTT assay; format: cell-based; settings: MRC5, 4 h
Outline: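 MRC-5 fibroblasts were grown in MEMα with 10% FBS, seeded at 3 × 10^4 cells/well and left overnight to adhere. Cells were exposed to two-fold peptide serial dilutions for 4 h, then given medium with MTT at 0.4 mg/mL for 150 min. Formazan was dissolved in DMSO and read at 600 nm. Values are the mean of three independent studies.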

Pseudomonas aeruginosa [15] = assay: Antimicrobial activity against clinical isolate Pseudomonas aeruginosa 827632 assessed as bacterial growth inhibition incubated in presence of serum for 24 hrs; format: functional; outline: as §1
Escherichia coli [16] = assay: Antimicrobial activity against Escherichia coli assessed as bacterial growth inhibition incubated for 24 hrs
Shigella flexneri = assay: Antimicrobial activity against Shigella flexneri assessed as bacterial growth inhibition incubated in presence of serum for 24 hrs; format: functional; outline: as §1
[17] = Retention time of the compound by HPLC analysis; format: physicochemical
Outline: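 Analytical RP-HPLC on a C18 column (4.6 × 50 mm, 3 μm) with a linear gradient of 0–60% acetonitrile (0.036% TFA) into water (0.045% TFA) over 15 min. Flow was 1 mL/min with UV detection at 220 nm.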

SMILES | Activity (Cell membrane [1]) | Activity (Cell membrane [2]) | MIC (Pseudomonas sp.) [µM] | half-life [3] [h] | MIC (Acinetobacter baumannii [4]) [µM] | MIC (Escherichia coli [5]) [µM] | MIC (Acinetobacter baumannii [6]) [µM] | MIC (Acinetobacter baumannii [7]) [µM] | MIC (Salmonella enterica) [µM] | Activity [8] [%] | MIC (Acinetobacter baumannii [9]) [µM] | MIC (Pseudomonas aeruginosa [10]) [µM] | MIC (Acinetobacter baumannii [11]) [µM] | MIC (Escherichia coli [12]) [µM] | MIC (Salmonella typhimurium [13]) [µM] | MIC (Salmonella typhimurium [14]) [µM] | IC50 (MRC5) [µM] | MIC (Pseudomonas aeruginosa [15]) [µM] | MIC (Escherichia coli [16]) [µM] | MIC (Shigella flexneri) [µM] | other results
CC[C@H](C)[C@H](NC(=O)[C@H](CCCCN)NC(=O)[C@H](CCC(=O)O)NC(=O)[C@H](CCCCN)NC(=O)[C@H](CO)NC(=O)[C@H](CCCCN)NC(=O)[C@H](CCCNC(=N)N)NC(=O)[C@H](Cc1ccccc1)NC(=O)[C@H](Cc1ccccc1)NC(=O)[C@H](CC(=O)O)NC(=O)CNC(=O)[C@H](CC(C)C)NC(=O)[C@@H](N)CC(C)C)C(=O)NCC(=O)N[C@@H](CCCCN)C(=O)N[C@@H](CCC(=O)O)C(=O)N[C@@H](Cc1ccccc1)C(=O)N[C@@H](CCCCN)C(=O)N[C@@H](CCCNC(=N)N)C(=O)N[C@H](C(=O)N[C@H](C(=O)N[C@@H](CCC(N)=O)C(=O)N[C@@H](CCCNC(=N)N)C(=O)N[C@H](C(=O)N[C@@H](CCCCN)C(=O)N[C@@H](CC(=O)O)C(=O)N[C@@H](Cc1ccccc1)C(=O)N[C@@H](CC(C)C)C(=O)N[C@@H](CCCNC(=N)N)C(=O)N[C@@H](CC(N)=O)C(=O)N[C@@H](CC(C)C)C(=O)N[C@H](C(=O)N1CCC[C@H]1C(=O)N[C@@H](CCCNC(=N)N)C(=O)N[C@H](C(=O)N[C@@H](CCC(=O)O)C(=O)N[C@@H](CO)C(=O)O)[C@@H](C)O)C(C)C)[C@@H](C)CC)C(C)C)[C@@H](C)CC | Active | Active | – | – | – | – | – | – | – | – | – | – | – | – | – | – | – | – | – | – | –
CC[C@H](C)[C@H](NC(=O)[C@H](C)NC(=O)[C@H](CCCN)NC(=O)[C@H](CCSC)NC(=O)[C@H](C)NC(=O)[C@@H](NC(=O)[C@@H](NC(=O)[C@H](CCCN)NC(=O)[C@@H]1CCCN1C(=O)[C@H](CO)NC(=O)[C@@H](NC(=O)[C@H](Cc1c[nH]cn1)NC(=O)[C@H](CCC(N)=O)NC(=O)[C@@H](NC(=O)[C@H](C)NC(=O)[C@H](Cc1ccccc1)NC(=O)[C@H](Cc1c[nH]c2ccccc12)NC(=O)[C@H](CCC(N)=O)NC(=O)[C@H](C)NC(=O)[C@H](CCCN)NC(=O)[C@@H](NC(=O)[C@H](Cc1ccccc1)NC(=O)[C@H]1CCCN1C(=O)[C@@H](N)CCCN)[C@@H](C)O)[C@@H](C)CC)[C@@H](C)CC)[C@@H](C)O)[C@@H](C)CC)C(=O)N[C@@H](CC(N)=O)C(=O)N[C@@H](CC(N)=O)C(=O)N[C@@H](Cc1ccc(O)cc1)C(=O)N[C@@H](CCCN)C(=O)N[C@@H](Cc1c[nH]c2ccccc12)C(=O)N[C@@H](CCCN)C(=O)O | Active | Active | 1.56 | > 8 | 12.5 (≈ 43.8 µg/mL) | 25 | 3.13 | 1.56 | 50 | 1.1 | 0.78 | 25 | 12.5 | 6.25 | 25 | 25 | 230 | > 100 | 3.13 (≈ 11 µg/mL) | 50 | Retention_time [17]: 10.9 min
CC[C@H](C)[C@H](NC(=O)[C@H](C)NC(=O)[C@H](CCCN)NC(=O)[C@H](CCSC)NC(=O)[C@H](C)NC(=O)[C@@H](NC(=O)[C@@H](NC(=O)[C@H](CCCN)NC(=O)[C@@H]1CCCN1C(=O)[C@H](CO)NC(=O)[C@@H](NC(=O)[C@H](Cc1c[nH]cn1)NC(=O)[C@H](CCC(N)=O)NC(=O)[C@@H](NC(=O)[C@H](C)NC(=O)[C@H](Cc1ccccc1)NC(=O)[C@H](Cc1c[nH]c2ccccc12)NC(=O)[C@H](CCC(N)=O)NC(=O)[C@H](C)NC(=O)[C@H](CCCN)NC(=O)[C@@H](NC(=O)[C@H](Cc1ccccc1)NC(=O)[C@H]1CCCN1C(=O)[C@H](N)CCCN)[C@@H](C)O)[C@@H](C)CC)[C@@H](C)CC)[C@@H](C)O)[C@@H](C)CC)C(=O)N[C@@H](CC(N)=O)C(=O)N[C@@H](CC(N)=O)C(=O)N[C@@H](Cc1ccc(O)cc1)C(=O)N[C@@H](CCCN)C(=O)N[C@@H](Cc1c[nH]c2ccccc12)C(=O)N[C@@H](CCCN)C(=O)O | Active | Active | 1.56 | > 8 | 6.25 (≈ 21.9 µg/mL) | 6.25 | 1.56 | 0.78 | 25 | 3.6 | 0.78 | 100 | 6.25 | 3.13 | 25 | 25 | 170 | 25 | 3.13 (≈ 11 µg/mL) | 6.25 | Retention_time [17]: 10.8 min
